Assay results: ChEMBL document CHEMBL1949510, “Design and synthesis of 6,6-fused heterocyclic amides as raf kinase inhibitors” (Bioorg Med Chem Lett, 2012)
pEC50, pIC50: −log10 of the molar value.

What was measured:
[1] = Apparent permeability from apical to basolateral side in human Caco2 cells; format: ADME, cell-based; conditions: Caco-2
[2] = target: T1, Serine/threonine-protein kinase B-raf (Homo sapiens, UniProt P15056, V600E); assay: Inhibition of Braf V600E mutant-mediated Erk phosphorylation in human SK-MEL-28 cells after 4 hrs by Western blot analysis; format: cell-based
[3] = Solubility of the compound at pH 7; format: physicochemical; conditions: buffer
[4] = target: T1, Serine/threonine-protein kinase B-raf; assay: Inhibition of N-terminus His6-tagged Braf V600E mutant expressed in insect Sf9 cells assessed as Mek phosphorylation after 2 hrs by ELISA
Procedure, shortened: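 Biochemical assay with the purified BrafV600E kinase domain, not the full-length protein.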

[5] = target: Tyrosine-protein kinase ABL1 (Homo sapiens, UniProt P00519); assay: Inhibition of cABL
Procedure, shortened: (§1)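 Selectivity profiling panel of 50 kinases spanning RTKs, STKs, TKs and AGC kinases.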

[6] = target: Macrophage colony-stimulating factor 1 receptor (Homo sapiens, UniProt P07333); assay: Inhibition of CSFR1; procedure, shortened: as §1
[7] = target: Vascular endothelial growth factor receptor 2 (Homo sapiens, UniProt P35968); assay: Inhibition of KDR; procedure, shortened: as §1
[8] = target: T2, Receptor-type tyrosine-protein kinase FLT3 (Homo sapiens, UniProt P36888); assay: Inhibition of Flt3; procedure, shortened: as §1
T2 sequence (P36888 whole entry): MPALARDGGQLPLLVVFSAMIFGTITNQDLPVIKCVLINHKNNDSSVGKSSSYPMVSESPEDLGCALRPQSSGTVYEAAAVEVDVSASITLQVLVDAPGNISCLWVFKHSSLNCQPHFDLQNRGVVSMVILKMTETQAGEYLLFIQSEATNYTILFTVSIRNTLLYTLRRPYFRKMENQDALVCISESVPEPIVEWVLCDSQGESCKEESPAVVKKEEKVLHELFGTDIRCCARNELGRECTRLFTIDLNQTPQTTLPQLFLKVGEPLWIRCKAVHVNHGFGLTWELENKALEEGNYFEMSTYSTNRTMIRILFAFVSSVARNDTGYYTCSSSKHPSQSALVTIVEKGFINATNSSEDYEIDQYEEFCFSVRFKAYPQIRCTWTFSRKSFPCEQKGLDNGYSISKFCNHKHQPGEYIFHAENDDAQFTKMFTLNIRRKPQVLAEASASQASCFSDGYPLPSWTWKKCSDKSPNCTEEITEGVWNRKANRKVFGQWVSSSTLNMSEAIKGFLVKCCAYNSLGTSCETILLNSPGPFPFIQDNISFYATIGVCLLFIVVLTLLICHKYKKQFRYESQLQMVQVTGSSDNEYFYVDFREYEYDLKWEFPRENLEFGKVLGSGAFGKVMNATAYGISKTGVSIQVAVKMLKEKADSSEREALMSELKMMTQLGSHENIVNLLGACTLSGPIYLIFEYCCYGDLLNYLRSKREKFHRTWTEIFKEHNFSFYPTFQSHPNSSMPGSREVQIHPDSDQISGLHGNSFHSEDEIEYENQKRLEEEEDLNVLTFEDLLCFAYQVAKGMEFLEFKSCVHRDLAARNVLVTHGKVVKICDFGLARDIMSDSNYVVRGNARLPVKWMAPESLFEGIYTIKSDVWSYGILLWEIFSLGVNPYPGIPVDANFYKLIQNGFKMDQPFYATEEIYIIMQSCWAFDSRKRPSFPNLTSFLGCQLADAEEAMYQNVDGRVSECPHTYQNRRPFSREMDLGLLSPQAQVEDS

[9] = Half life in mouse at 20 mg/kg, po administered as single dose; format: ADME, organism-based; set-up: dose 20 mg/kg, route oral; conditions: in vivo
[10] = Clearance in mouse at 20 mg/kg, po administered as single dose; format: ADME, organism-based; set-up: dose 20 mg/kg, route oral; conditions: in vivo
[11] = Oral bioavailability in mouse at 20 mg/kg administered as single dose; format: ADME, organism-based; conditions: in vivo
[12] = test system: Mus musculus; assay: Volume of distribution in mouse at 20 mg/kg, po administered as single dose; format: ADME, organism-based; set-up: dose 20 mg/kg, route oral; conditions: in vivo

Tyrosine-protein kinase ABL1, sequence (P00519 whole entry): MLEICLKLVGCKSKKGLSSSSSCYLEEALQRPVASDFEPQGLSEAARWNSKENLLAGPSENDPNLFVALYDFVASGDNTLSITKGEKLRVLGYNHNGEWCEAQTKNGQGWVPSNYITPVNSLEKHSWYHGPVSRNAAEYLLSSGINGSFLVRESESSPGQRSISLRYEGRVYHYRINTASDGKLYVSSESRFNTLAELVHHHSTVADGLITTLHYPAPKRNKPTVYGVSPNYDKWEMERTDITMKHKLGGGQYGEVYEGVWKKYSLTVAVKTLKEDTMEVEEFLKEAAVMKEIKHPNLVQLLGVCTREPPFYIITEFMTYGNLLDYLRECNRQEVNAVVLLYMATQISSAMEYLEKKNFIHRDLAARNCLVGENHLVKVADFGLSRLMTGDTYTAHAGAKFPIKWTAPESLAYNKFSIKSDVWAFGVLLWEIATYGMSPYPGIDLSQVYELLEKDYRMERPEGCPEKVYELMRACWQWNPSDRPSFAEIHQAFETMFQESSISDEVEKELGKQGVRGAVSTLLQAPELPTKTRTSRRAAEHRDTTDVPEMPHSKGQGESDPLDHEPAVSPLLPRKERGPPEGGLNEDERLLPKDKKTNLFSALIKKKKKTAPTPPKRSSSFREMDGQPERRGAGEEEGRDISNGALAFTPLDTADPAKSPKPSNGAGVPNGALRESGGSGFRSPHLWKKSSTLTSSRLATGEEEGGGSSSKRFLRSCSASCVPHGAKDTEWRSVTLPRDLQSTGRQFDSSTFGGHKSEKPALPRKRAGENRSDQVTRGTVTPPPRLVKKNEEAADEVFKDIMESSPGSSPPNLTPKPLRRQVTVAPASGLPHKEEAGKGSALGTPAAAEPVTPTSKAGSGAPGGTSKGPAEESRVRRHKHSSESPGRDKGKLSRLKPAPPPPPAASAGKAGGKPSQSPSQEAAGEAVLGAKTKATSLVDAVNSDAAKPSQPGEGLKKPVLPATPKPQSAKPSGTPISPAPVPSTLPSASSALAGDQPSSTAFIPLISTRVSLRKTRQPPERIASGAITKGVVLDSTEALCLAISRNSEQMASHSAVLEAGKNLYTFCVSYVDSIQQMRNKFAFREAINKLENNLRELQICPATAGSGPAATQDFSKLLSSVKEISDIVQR
T1 sequence (P15056 2-766 V600E limits assumed): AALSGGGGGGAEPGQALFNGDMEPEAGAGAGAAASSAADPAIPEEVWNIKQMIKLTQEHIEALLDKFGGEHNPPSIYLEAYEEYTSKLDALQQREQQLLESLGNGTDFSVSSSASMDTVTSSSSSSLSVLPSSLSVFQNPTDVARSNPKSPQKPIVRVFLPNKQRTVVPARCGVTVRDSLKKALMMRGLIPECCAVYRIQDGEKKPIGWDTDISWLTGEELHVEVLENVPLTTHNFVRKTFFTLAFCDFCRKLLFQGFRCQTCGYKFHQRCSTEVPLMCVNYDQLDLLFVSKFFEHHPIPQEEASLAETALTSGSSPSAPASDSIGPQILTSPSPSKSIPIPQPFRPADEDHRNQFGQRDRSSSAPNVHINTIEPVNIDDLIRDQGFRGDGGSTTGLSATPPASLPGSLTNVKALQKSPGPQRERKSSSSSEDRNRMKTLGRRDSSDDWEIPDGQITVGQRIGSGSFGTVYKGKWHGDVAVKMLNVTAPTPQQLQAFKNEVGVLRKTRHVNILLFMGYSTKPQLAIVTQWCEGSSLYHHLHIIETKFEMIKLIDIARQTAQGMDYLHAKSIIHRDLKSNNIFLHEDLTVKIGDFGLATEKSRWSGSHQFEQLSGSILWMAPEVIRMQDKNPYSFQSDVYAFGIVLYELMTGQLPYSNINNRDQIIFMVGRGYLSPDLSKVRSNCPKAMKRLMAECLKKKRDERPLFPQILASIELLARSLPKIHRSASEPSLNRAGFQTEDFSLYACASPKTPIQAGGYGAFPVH
Macrophage colony-stimulating factor 1 receptor, sequence (P07333 whole entry): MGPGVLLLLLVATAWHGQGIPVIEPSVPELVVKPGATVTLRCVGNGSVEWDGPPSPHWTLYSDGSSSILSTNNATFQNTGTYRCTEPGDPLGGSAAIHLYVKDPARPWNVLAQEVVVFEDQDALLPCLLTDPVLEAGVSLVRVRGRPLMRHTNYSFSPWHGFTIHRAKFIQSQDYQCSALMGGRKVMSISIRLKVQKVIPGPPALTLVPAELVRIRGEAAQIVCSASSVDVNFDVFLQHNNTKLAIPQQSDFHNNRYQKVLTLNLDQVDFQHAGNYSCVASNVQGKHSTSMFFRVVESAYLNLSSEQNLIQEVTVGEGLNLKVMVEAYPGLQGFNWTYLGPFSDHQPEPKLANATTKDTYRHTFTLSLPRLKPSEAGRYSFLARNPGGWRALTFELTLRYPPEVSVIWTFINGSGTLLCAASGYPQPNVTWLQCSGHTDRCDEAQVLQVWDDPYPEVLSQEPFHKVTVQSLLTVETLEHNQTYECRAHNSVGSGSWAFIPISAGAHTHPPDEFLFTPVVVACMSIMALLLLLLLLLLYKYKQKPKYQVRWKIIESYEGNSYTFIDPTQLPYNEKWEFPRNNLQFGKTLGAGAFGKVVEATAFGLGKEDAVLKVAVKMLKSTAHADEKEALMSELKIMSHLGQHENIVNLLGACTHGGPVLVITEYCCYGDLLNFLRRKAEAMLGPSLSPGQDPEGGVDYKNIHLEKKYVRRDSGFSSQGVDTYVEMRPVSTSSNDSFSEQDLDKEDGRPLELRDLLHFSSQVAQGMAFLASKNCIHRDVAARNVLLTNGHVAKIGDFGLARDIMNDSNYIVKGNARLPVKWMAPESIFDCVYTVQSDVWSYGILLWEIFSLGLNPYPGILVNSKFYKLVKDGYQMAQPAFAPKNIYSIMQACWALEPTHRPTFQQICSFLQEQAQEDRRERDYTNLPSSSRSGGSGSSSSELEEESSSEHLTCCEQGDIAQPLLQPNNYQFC
Vascular endothelial growth factor receptor 2, sequence (P35968 whole entry): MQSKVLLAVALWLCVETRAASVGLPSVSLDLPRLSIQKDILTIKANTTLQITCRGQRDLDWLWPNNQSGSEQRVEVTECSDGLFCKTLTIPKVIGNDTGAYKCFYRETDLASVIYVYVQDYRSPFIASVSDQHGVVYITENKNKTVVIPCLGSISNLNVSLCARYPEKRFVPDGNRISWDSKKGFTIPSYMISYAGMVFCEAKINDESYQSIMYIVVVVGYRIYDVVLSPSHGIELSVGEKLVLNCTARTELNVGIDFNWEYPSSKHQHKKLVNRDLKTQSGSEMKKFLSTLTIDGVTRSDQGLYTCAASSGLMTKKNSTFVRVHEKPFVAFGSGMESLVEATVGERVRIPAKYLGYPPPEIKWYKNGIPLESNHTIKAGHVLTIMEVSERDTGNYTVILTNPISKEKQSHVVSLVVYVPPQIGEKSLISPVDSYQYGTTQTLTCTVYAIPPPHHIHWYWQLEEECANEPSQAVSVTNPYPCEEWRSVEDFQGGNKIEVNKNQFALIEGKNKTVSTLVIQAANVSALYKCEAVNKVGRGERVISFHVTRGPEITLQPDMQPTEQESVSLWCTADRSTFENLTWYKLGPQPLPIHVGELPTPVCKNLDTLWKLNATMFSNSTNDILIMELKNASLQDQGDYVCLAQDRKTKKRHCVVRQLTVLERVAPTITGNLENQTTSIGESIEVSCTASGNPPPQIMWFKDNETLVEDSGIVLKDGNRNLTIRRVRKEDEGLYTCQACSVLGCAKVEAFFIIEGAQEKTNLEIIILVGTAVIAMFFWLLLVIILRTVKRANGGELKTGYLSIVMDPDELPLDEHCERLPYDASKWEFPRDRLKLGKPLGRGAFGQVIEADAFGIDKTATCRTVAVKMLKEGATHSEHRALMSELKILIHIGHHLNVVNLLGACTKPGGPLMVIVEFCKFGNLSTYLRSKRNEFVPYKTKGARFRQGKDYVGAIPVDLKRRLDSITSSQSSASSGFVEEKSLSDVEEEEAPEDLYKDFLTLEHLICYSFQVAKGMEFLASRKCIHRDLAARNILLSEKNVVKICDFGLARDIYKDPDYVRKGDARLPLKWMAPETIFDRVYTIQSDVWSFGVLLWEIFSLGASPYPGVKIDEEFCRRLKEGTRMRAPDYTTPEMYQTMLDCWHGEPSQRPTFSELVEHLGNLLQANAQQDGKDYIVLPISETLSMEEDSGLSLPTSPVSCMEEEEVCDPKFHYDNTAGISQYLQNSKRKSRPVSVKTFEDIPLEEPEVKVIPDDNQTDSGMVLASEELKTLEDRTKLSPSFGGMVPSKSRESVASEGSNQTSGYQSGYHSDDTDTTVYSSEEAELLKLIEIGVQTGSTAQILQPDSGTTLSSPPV

| Papp A→B [1] | pEC50 [2] | solubility [3] | pIC50 [4] | pIC50 [5] | pIC50 [6] | pIC50 [7] | pIC50 [8] | half-life [9] | CL/F [10] | bioavailability [11] | Vd [12] | SMILES |
| --- | --- | --- | --- | --- | --- | --- | --- | --- | --- | --- | --- | --- |
| < 1 ×10⁻⁶ cm/s | < 5.00 | < 1 µM | 5.66 | – | – | – | – | – | – | – | – | CNC(=O)c1cc(Oc2ccc3nc(Nc4ccccc4)ncc3c2)ccn1 |
| < 1 ×10⁻⁶ cm/s | < 5.00 | < 1 µM | 4.62 | – | – | – | – | – | – | – | – | CNC(=O)c1cc(Oc2ccc3nc(Nc4ccccc4Br)ncc3c2)ccn1 |
| < 1 ×10⁻⁶ cm/s | < 5.00 | < 1 µM | 5.89 | – | – | – | – | – | – | – | – | CCc1ccccc1Nc1ncc2cc(Oc3ccnc(C(=O)NC)c3)ccc2n1 |
| < 1 ×10⁻⁶ cm/s | < 5.00 | < 1 µM | 5.28 | – | – | – | – | – | – | – | – | CNC(=O)c1cc(Oc2ccc3nc(Nc4ccccc4Oc4ccccc4)ncc3c2)ccn1 |
| < 1 ×10⁻⁶ cm/s | < 5.00 | < 1 µM | 6.18 | – | – | – | – | – | – | – | – | CNC(=O)c1cc(Oc2ccc3nc(Nc4cccc(Cl)c4)ncc3c2)ccn1 |
| < 1 ×10⁻⁶ cm/s | < 5.00 | < 1 µM | 6.74 | – | – | – | – | – | – | – | – | CNC(=O)c1cc(Oc2ccc3nc(Nc4cccc(Br)c4)ncc3c2)ccn1 |
| < 1 ×10⁻⁶ cm/s | < 5.00 | < 1 µM | 7.35 | > 6.00 | > 6.00 | > 6.00 | > 6.00 | – | – | – | – | CNC(=O)c1cc(Oc2ccc3nc(Nc4cccc(C(C)(C)C)c4)ncc3c2)ccn1 |
| < 1 ×10⁻⁶ cm/s | < 5.00 | < 1 µM | 6.19 | – | – | – | – | – | – | – | – | CNC(=O)c1cc(Oc2ccc3nc(Nc4cccc(C(F)(F)F)c4)ncc3c2)ccn1 |
| < 1 ×10⁻⁶ cm/s | < 5.00 | < 1 µM | 7.15 | – | – | – | – | – | – | – | – | CNC(=O)c1cc(Oc2ccc3nc(Nc4cccc(OC(F)(F)F)c4)ncc3c2)ccn1 |
| < 1 ×10⁻⁶ cm/s | < 5.00 | < 1 µM | 6.82 | – | – | – | – | 7.8 h | 53.1 mL/min/kg | 35% | 4.717 L/kg | CNC(=O)c1cc(Oc2ccc3nc(Nc4cccc(C(C)C)c4)ncc3c2)ccn1 |
| < 1 ×10⁻⁶ cm/s | < 5.00 | < 1 µM | 6.22 | – | – | – | – | – | – | – | – | CNC(=O)c1cc(Oc2ccc3nc(Nc4ccc(F)cc4)ncc3c2)ccn1 |
| < 1 ×10⁻⁶ cm/s | < 5.00 | < 1 µM | 6.51 | – | – | – | – | – | – | – | – | CNC(=O)c1cc(Oc2ccc3nc(Nc4ccc(Br)cc4)ncc3c2)ccn1 |
| < 1 ×10⁻⁶ cm/s | < 5.00 | < 1 µM | 7.17 | – | – | – | – | – | – | – | – | CNC(=O)c1cc(Oc2ccc3nc(Nc4ccc(C(F)(F)F)cc4)ncc3c2)ccn1 |
| < 1 ×10⁻⁶ cm/s | < 5.00 | < 1 µM | 9.00 | – | – | – | – | – | – | – | – | CNC(=O)c1cc(Oc2ccc3nc(Nc4ccc(C(C)C)cc4)ncc3c2)ccn1 |
| < 1 ×10⁻⁶ cm/s | < 5.00 | < 1 µM | 6.41 | – | – | – | – | – | – | – | – | CNC(=O)c1cc(Oc2ccc3nc(Nc4ccc(OC)cc4)ncc3c2)ccn1 |
| < 1 ×10⁻⁶ cm/s | < 5.00 | < 1 µM | 7.10 | – | – | – | – | – | – | – | – | CNC(=O)c1cc(Oc2ccc3nc(Nc4ccc(OC(F)(F)F)cc4)ncc3c2)ccn1 |
| < 1 ×10⁻⁶ cm/s | < 5.00 | < 1 µM | 6.22 | – | – | – | – | – | – | – | – | CNC(=O)c1cc(Oc2ccc3nc(Nc4ccc(Oc5ccccc5)cc4)ncc3c2)ccn1 |
| < 1 ×10⁻⁶ cm/s | < 5.00 | < 1 µM | 4.60 | – | – | – | – | – | – | – | – | CNC(=O)c1cc(Oc2ccc3nc(Nc4ccc(-c5cccnc5)cc4)ncc3c2)ccn1 |
| < 1 ×10⁻⁶ cm/s | < 5.00 | < 1 µM | 5.07 | – | – | – | – | – | – | – | – | O=C(NCCO)c1cc(Oc2ccc3nc(Nc4ccc(Br)cc4)ncc3c2)ccn1 |
| < 1 ×10⁻⁶ cm/s | < 5.00 | < 1 µM | 5.89 | – | – | – | – | – | – | – | – | O=C(NCCN1CCCCC1)c1cc(Oc2ccc3nc(Nc4ccc(Br)cc4)ncc3c2)ccn1 |
| < 1 ×10⁻⁶ cm/s | < 5.00 | < 1 µM | 7.60 | > 6.00 | > 6.00 | > 6.00 | > 6.00 | – | – | – | – | CNC(=O)c1cc(Oc2ccc3nc(Nc4cccc(C(C)(C)C)c4)cnc3c2)ccn1 |
| < 1 ×10⁻⁶ cm/s | < 5.00 | < 1 µM | 7.59 | > 6.00 | > 6.00 | > 6.00 | > 6.00 | – | – | – | – | CNC(=O)c1cc(Oc2ccc3nc(Nc4cccc(C(C)(C)C)c4)ccc3c2)ccn1 |
| < 1 ×10⁻⁶ cm/s | – | < 1 µM | – | – | – | – | – | – | – | – | – | CNC(=O)c1cc(Oc2ccc3c(c2)nc(Nc2cccc(C(C)(C)C)c2)n3C)ccn1 |
